Assay results as given in ChEMBL document CHEMBL1166008, “A new class of potential anti-tuberculosis agents: Synthesis and preliminary evaluation of novel acrylic acid ethyl ester derivatives” (Bioorg Med Chem, 2010).
≈ marks a conversion by molar mass, not a printed value.

Tests used:
[1] = test system: Bacillus cereus; assay: Antibacterial activity against Bacillus cereus after 18 to 24 hrs by microtiter plate method; assay type: functional
In short: (§1)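 Broth microdilution MIC in cation-adjusted Mueller–Hinton broth. Cultures grown statically overnight on tryptic soy agar at 35 °C. Plates incubated 18–24 h at 35 °C and scored growth/no growth. Tetracycline control included.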

[2] = test system: Staphylococcus aureus; assay: Antibacterial activity against Staphylococcus aureus ATCC 29213 after 18 to 24 hrs by microtiter plate method; assay type: functional; in short: as §1
[3] = test system: Mycolicibacterium smegmatis; assay: Antimycobacterial activity against Mycobacterium smegmatis after 48 hrs by microtiter plate method; assay type: functional
In short: (§2)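 Broth microdilution MIC in Middlebrook 7H9 broth with 10% OADC. Mycobacterial cultures grown statically seven days in the same medium at 35 °C. Plates incubated 48 h at 35 °C and scored growth/no growth. Rifampin positive control.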

[4] = test system: Escherichia coli; assay: Antibacterial activity against Escherichia coli ATCC 25922 after 18 to 24 hrs by microtiter plate method; assay type: functional; in short: as §1
[5] = test system: Mycobacterium tuberculosis; assay: Antimycobacterial activity against Mycobacterium tuberculosis H37Rv after 48 hrs by green fluorescent protein-based assay; assay type: functional
In short: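 M. tuberculosis H37Rv carrying high-copy pHIGH22 plasmid expressing GFP. Killing read as loss of GFP fluorescence. Isoniazid and rifampin positive controls.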

[6] = test system: Mycolicibacterium fortuitum; assay: Antimycobacterial activity against Mycobacterium fortuitum after 48 hrs by microtiter plate method; assay type: functional; in short: as §2
[7] = test system: Mycobacterium avium; assay: Antimycobacterial activity against Mycobacterium avium after 48 hrs by microtiter plate method; assay type: functional; in short: as §2
[8] = test system: Mycobacteroides chelonae; assay: Antimycobacterial activity against Mycobacterium chelonae after 48 hrs by microtiter plate method; assay type: functional; in short: as §2
[9] = test system: Mycobacterium kansasii; assay: Antimycobacterial activity against Mycobacterium kansasii after 48 hrs by microtiter plate method; assay type: functional; in short: as §2
[10] = test system: J774.A1; assay: Cytotoxicity against mouse J774A1 cells after 24 hrs by trypan blue exclusion assay; assay type: cell-based; conditions: J774.A1, 24 h
In short: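 Murine J774A.1 monocytes seeded at 1 × 10^6/well in RPMI 1640. Next day, twofold dilutions of drug in PBS added. Following day, trypan blue added for 10 min, then dead (blue) and live cells counted in three fields per well. IC50 taken as concentration giving 50% dead cells.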

[11] = test system: Mycobacterium intracellulare; assay: Antimycobacterial activity against Mycobacterium intracellular after 48 hrs by microtiter plate method; assay type: functional; in short: as §2

Work on `CCOC(=O)/C=C\Sc1ccccc1C(C)C` yielded an MIC [1] of over 128 mg/L, an MIC [2] of over 128 mg/L and an MIC [3] of over 128 mg/L. It also gave an MIC [4] of over 128 mg/L.

`CCOC(=O)/C=C\Oc1ccc(F)cc1` was tested, and the MIC [1] was over 128 mg/L, the MIC [2] was over 128 mg/L and the MIC [3] was over 128 mg/L. The MIC [4] was over 128 mg/L.

For `CCOC(=O)/C=C\Oc1ccccc1C`, the MIC [1] was over 128 mg/L, the MIC [2] was over 128 mg/L and the MIC [3] was over 128 mg/L. It also gave an MIC [4] of over 128 mg/L.

For `CCOC(=O)/C=C\Oc1cccnc1`, the MIC [1] was over 128 mg/L, the MIC [2] was over 128 mg/L and the MIC [3] was over 128 mg/L. The MIC [4] was over 128 mg/L.

For `CCOC(=O)/C=C\n1nnnc1SC`, the MIC [1] was over 128 mg/L, the MIC [2] was over 128 mg/L and the MIC [3] was 128 mg/L (≈ 597 µM). It also gave an MIC [4] of over 128 mg/L.

Compound `CCOC(=O)/C=C\Sc1ccc2ccccc2c1` has an MIC [1] of over 128 mg/L, an MIC [2] of 128 mg/L (≈ 495 µM) and an MIC [3] of 64 mg/L (≈ 248 µM). For the same compound, the MIC [4] was over 128 mg/L.

With `CCOC(=O)/C=C\Sc1ccc(C(C)(C)C)cc1` the MIC [1] was over 128 mg/L, the MIC [5] was 25 mg/L (≈ 94.6 µM) and the MIC [6] was 4 mg/L (≈ 15.1 µM). For the same compound, the MIC [7] was 64 mg/L (≈ 242 µM), the MIC [8] was 8 mg/L (≈ 30.3 µM) and the MIC [2] was over 128 mg/L. For the same compound, the MIC [3] was 16 mg/L (≈ 60.5 µM), the MIC [9] was 16 mg/L (≈ 60.5 µM) and the MIC [4] was over 128 mg/L. The IC50 [10] was 150 mg/L (≈ 567 µM) and the MIC [11] was 128 mg/L (≈ 484 µM).

Compound `CCOC(=O)/C=C\Sc1nc2ccccc2s1` has an MIC [1] of over 128 mg/L, an MIC [5] of 25 mg/L (≈ 94.2 µM) and an MIC [6] of 16 mg/L (≈ 60.3 µM). The MIC [7] was 64 mg/L (≈ 241 µM), the MIC [8] was 8 mg/L (≈ 30.1 µM) and the MIC [2] was over 128 mg/L. The MIC [3] was 32 mg/L (≈ 121 µM), the MIC [9] was 8 mg/L (≈ 30.1 µM) and the MIC [4] was over 128 mg/L. It also gave an IC50 [10] of 200 mg/L (≈ 754 µM) and an MIC [11] of 16 mg/L (≈ 60.3 µM).

With `CCOC(=O)/C=C\Oc1cc(OC)cc(OC)c1` the MIC [1] was over 128 mg/L, the MIC [2] was over 128 mg/L and the MIC [3] was 128 mg/L (≈ 507 µM). The MIC [4] was over 128 mg/L.

`CCOC(=O)/C=C\Oc1ccc(C(C)(C)C)cc1` gave an MIC [1] of over 128 mg/L, an MIC [2] of over 128 mg/L and an MIC [3] of 128 mg/L (≈ 515 µM). The MIC [4] was over 128 mg/L.

`CCOC(=O)/C=C\Oc1cccc(F)c1` showed an MIC [1] of over 128 mg/L, an MIC [2] of over 128 mg/L and an MIC [3] of over 128 mg/L. For the same compound, the MIC [4] was over 128 mg/L.

Work on `CCOC(=O)/C=C\Oc1cccc([N+](=O)[O-])c1` yielded an MIC [1] of over 128 mg/L, an MIC [2] of 64 mg/L (≈ 270 µM) and an MIC [3] of 64 mg/L (≈ 270 µM). For the same compound, the MIC [4] was over 128 mg/L.

Compound `CCOC(=O)/C=C\n1nnc2ccccc21` has an MIC [1] of over 128 mg/L, an MIC [2] of over 128 mg/L and an MIC [3] of over 128 mg/L. The MIC [4] was over 128 mg/L.

Work on `CCOC(=O)/C=C\Sc1ncccn1` yielded an MIC [1] of over 128 mg/L, an MIC [2] of over 128 mg/L and an MIC [3] of 64 mg/L (≈ 304 µM). For the same compound, the MIC [4] was over 128 mg/L.

`CCOC(=O)/C=C\Sc1ccccc1C(=O)OC` showed an MIC [1] of over 128 mg/L, an MIC [2] of over 128 mg/L and an MIC [3] of 64 mg/L (≈ 240 µM). For the same compound, the MIC [4] was over 128 mg/L.

`CCOC(=O)/C=C\Sc1cccc2ccccc12` showed an MIC [1] of over 128 mg/L, an MIC [2] of over 128 mg/L and an MIC [3] of 128 mg/L (≈ 495 µM). The MIC [4] was over 128 mg/L.

In the case of `CCOC(=O)/C=C\n1ncc2ccccc21`, the MIC [1] was over 128 mg/L, the MIC [2] was over 128 mg/L and the MIC [3] was over 128 mg/L. The MIC [4] was over 128 mg/L.

Compound `CCOC(=O)/C=C\Oc1ccccc1C(=O)OC` has an MIC [1] of over 128 mg/L, an MIC [2] of over 128 mg/L and an MIC [3] of over 128 mg/L. The MIC [4] was over 128 mg/L.

With `CCOC(=O)/C=C\Oc1cccc2ccccc12` the MIC [1] was over 128 mg/L, the MIC [2] was over 128 mg/L and the MIC [3] was 64 mg/L (≈ 264 µM). It also gave an MIC [4] of over 128 mg/L.

`CCOC(=O)/C=C\Oc1ccc2ccccc2c1` was tested, and the MIC [1] was over 128 mg/L, the MIC [2] was over 128 mg/L and the MIC [3] was 128 mg/L (≈ 528 µM). The MIC [4] was over 128 mg/L.

`CCOC(=O)/C=C\Oc1nc2ccccc2s1` gave an MIC [1] of over 128 mg/L, an MIC [2] of over 128 mg/L and an MIC [3] of 128 mg/L (≈ 513 µM). The MIC [4] was over 128 mg/L.

`CCOC(=O)/C=C\Sc1ccc(O)cc1` showed an MIC [1] of 128 mg/L (≈ 571 µM), an MIC [2] of 128 mg/L (≈ 571 µM) and an MIC [3] of 64 mg/L (≈ 285 µM). For the same compound, the MIC [4] was over 128 mg/L.

`CCOC(=O)/C=C\Sc1cccs1` showed an MIC [1] of over 128 mg/L, an MIC [2] of over 128 mg/L and an MIC [3] of 128 mg/L (≈ 597 µM). The MIC [4] was over 128 mg/L.

Work on `CCOC(=O)/C=C\SC1CCCCC1` yielded an MIC [1] of over 128 mg/L, an MIC [2] of over 128 mg/L and an MIC [3] of over 128 mg/L. It also gave an MIC [4] of over 128 mg/L.

`CCOC(=O)/C=C\n1ccc2ccccc21` showed an MIC [1] of over 128 mg/L, an MIC [2] of over 128 mg/L and an MIC [3] of over 128 mg/L. For the same compound, the MIC [4] was over 128 mg/L.

Work on `CCOC(=O)/C=C\Sc1ccccn1` yielded an MIC [1] of over 128 mg/L, an MIC [2] of over 128 mg/L and an MIC [3] of 128 mg/L (≈ 612 µM). For the same compound, the MIC [4] was over 128 mg/L.

Compound `CCOC(=O)/C=C\n1ccnc1` has an MIC [1] of over 128 mg/L, an MIC [2] of over 128 mg/L and an MIC [3] of over 128 mg/L. For the same compound, the MIC [4] was over 128 mg/L.

With `CCOC(=O)/C=C\Oc1ccc(C(N)=O)cc1` the MIC [1] was over 128 mg/L, the MIC [2] was over 128 mg/L and the MIC [3] was over 128 mg/L. The MIC [4] was over 128 mg/L.

Work on `CCOC(=O)/C=C\n1cccn1` yielded an MIC [1] of over 128 mg/L, an MIC [2] of over 128 mg/L and an MIC [3] of over 128 mg/L. It also gave an MIC [4] of over 128 mg/L.

Compound `CCOC(=O)/C=C\Oc1ccccc1C(C)C` has an MIC [1] of over 128 mg/L, an MIC [2] of over 128 mg/L and an MIC [3] of over 128 mg/L. For the same compound, the MIC [4] was over 128 mg/L.

With `CCOC(=O)/C=C\Oc1ccsc1C(=O)OC` the MIC [1] was over 128 mg/L, the MIC [2] was over 128 mg/L and the MIC [3] was over 128 mg/L. For the same compound, the MIC [4] was over 128 mg/L.

`NNC(=O)c1ccncc1` [ISONIAZID] gave an MIC [5] of 0.25 mg/L (≈ 1.82 µM).

`N#Cc1cccc(/C=C/SC2=NCCS2)c1` [PHENOTHIOSTYRENE] showed an MIC [1] of over 128 mg/L, an MIC [2] of over 128 mg/L and an MIC [3] of 64 mg/L (≈ 260 µM). The MIC [4] was over 128 mg/L.

Work on `CO[C@H]1/C=C/O[C@@]2(C)Oc3c(C)c(O)c4c(O)c(c(/C=N/N5CCN(C)CC5)c(O)c4c3C2=O)NC(=O)/C(C)=C\C=C\[C@H](C)[C@H](O)[C@@H](C)[C@@H](O)[C@@H](C)[C@H](OC(C)=O)[C@@H]1C` [RIFAMPIN] yielded an MIC [5] of under 0.03 mg/L and an MIC [3] of 64 mg/L (≈ 77.8 µM).
